assay: Toxicity liver stage against HepG2, at 10uM; type: cell-based; set-up: test concentration 10 uM, cell line HepG2-A16-CD81EGFP; details: human, HepG2-A16-CD81EGFP cells; read-out: INHIBITION
Procedure, shortened: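 Uninfected HepG2-A16-CD81EGFP cells, 3 × 10^3 per well, 1536-well, plated on prespotted compound at 10 μM final, parasite-free screening media added to match infected plates; puromycin 10 μM positive, DMSO 0.5% negative; run in parallel with 48 h PbLuc assay at 37 °C, 5% CO2; viability by CellTiter-Glo luminescence, normalized to controls.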

Structure (SMILES) | cytotoxicity at 10 µM
Cc1nnc([C@H]2CCN(CCCc3ccccc3)C2)o1 | 2.87%
CCOC(=O)C(C)NC(=O)N1CCN(c2nc3ccccc3n2C)CC1 (stereo unspecified) | 3.39%
O=C(NC[C@@H]1CCCO1)c1cccnc1N1CCCC1c1ccccc1 (stereo partly specified) | 3.95%
CN(CCc1ccccc1)C(=O)c1cccnc1OCC(F)(F)F | 13.5%
COc1ccc2[nH]c(C(=O)NCC3(N)CCCC3)cc2c1 | 4.3%
CCc1c(-c2ccccc2)nc2c(c(C)c(C)n2CCN(C)C)c1N | 17.7%
O=c1c(NCCCO)c(N2CCN(c3ccccc3)CC2)c1=O | -3.66%
Cc1ccc(S(=O)(=O)NCCc2ccoc2)s1 | 2.69%
O=C(CCC(=O)N1CCC(Oc2ncccc2Br)CC1)c1ccccc1 | 30.4%
COc1cccc(OCC(=O)N2CCCSCC2CN2CCOCC2)c1 (stereo unspecified) | 4.01%
O=C(c1ccoc1)N1CC[C@H]2[C@H]1CCN2S(=O)(=O)C1CC1 | -139%
O=C(NCC1CC1)C1CN(C(=O)c2ccco2)CC12CCOCC2 (stereo unspecified) | 6.61%
CCOc1ccc(C2SCC(=O)Nc3c2c(=O)[nH]n3C(C)C)cc1 (stereo unspecified) | 8.68%
Cn1ncc2c1NC(=O)CC2c1ccc(O)cc1 (stereo unspecified) | 24.3%
Cn1cccc1C(=O)NCc1cnc2n1CCN(C(=O)N1CCCC1)C2 | -5.61%
CCN(CC)CCNc1nc(C(C)C)nc2c(C)nn(CC)c12 | 8.99%
Cc1ccn(-c2ccnc(N3CCN(c4ncccn4)CC3)n2)n1 | 13.4%
Cc1ccc(OCCCNC(=O)C2(C)CC(=O)N3C=CC=CC3=N2)cc1 (stereo unspecified) | 0.343%
Cc1cc(N(C)C)nc(C2COCCN2Cc2cc(C)on2)n1 (stereo unspecified) | -3.55%
O=C(c1cnco1)N1CCC(Cc2cccc3ncccc23)CC1 | 6.79%
O=C(CCn1cccn1)N1CCC(c2nnc(-c3ccccn3)o2)CC1 | 0.125%
Cn1nc(C2CCN(C(=O)c3cnccn3)C2)cc1CCO (stereo unspecified) | 9.95%
CCCN(C(=O)c1cnc(C)cn1)c1nc2c(s1)CCc1c-2cnn1C | -28%

Structure (SMILES) | cytotoxicity at 10 µM
COc1cc(CN2CC[C@@]3(CCCO3)[C@@H](O)C2)ccc1F | -3.14%
Cc1cnn(CC(C)NCc2ccc(C#N)cc2F)c1 (stereo unspecified) | -7.44%
CN(CC(=O)NCC(F)(F)F)Cc1cccc2c1OCCO2 | -18.7%
CC(OCC1CC1)C(=O)Nc1nccn1Cc1ccccc1 (stereo unspecified) | -6.79%
Cc1cc(C(=O)NC(C)Cc2ccc(N(C)C)cc2)n(C)n1 (stereo unspecified) | 1.19%
O=C(Cc1ccc(F)cc1F)NCC(=O)Nc1ccccn1 | 3.24%
CC(O)CN(C)C(=O)CCNC(=O)OC(C)(C)C (stereo unspecified) | -5.32%
COc1ccc(N2CCC(NC(=O)c3sccc3C)CC2)cc1 | -2.28%
CN(CCc1ccccn1)C(=O)Nc1cccnc1N1CCCC1 | -27.2%
Cc1nc(CC2CCCN(Cc3nc4ccccc4c(=O)[nH]3)C2)no1 (stereo unspecified) | -44%
CC1CCC(NS(=O)(=O)CC(=O)NC(C2CC2)C2CC2)CC1 (stereo unspecified) | -2.8%
CNc1snc(C)c1C(=O)NC(C)CC(=O)c1cccs1 (stereo unspecified) | -0.227%
Cc1cn2c(CN(C)C(=O)c3nccnc3N)c(C)nc2s1 | -4.12%
Cc1cc(CNc2cccc(C(=O)N(C)c3ccccc3)c2)no1 | 2.95%
COc1ccc(CCNC(=O)C(C)Nc2cc(C)ccc2C)cc1 (stereo unspecified) | -5.71%
COc1cccc(C(=O)NCc2ccccc2S(=O)(=O)N(C)C)c1 | -5.52%
COc1cc2nc(NCc3scnc3C)nc(N)c2cc1OC | 6.34%
CNC(=O)CN1CCC(c2cc(OC)cc(OC)c2)C1 (stereo unspecified) | 4.38%
CCN(CC1CN(Cc2c(C)noc2C)CCO1)c1cccnn1 (stereo unspecified) | -7.99%
CC(O)(CNC(=O)NCc1cccc(-n2cncn2)c1)c1ccco1 (stereo unspecified) | 15%
Cc1cnc(CN2CC=C(c3c[nH]c4ncccc34)CC2)o1 | 25%
O=S(=O)(CCc1ccccc1)Cc1nc(C2CC2)no1 | 1.03%
CCc1nc(Cn2c(=O)n(C)c3ccccc32)no1 | -45.1%

Structure (SMILES) | cytotoxicity at 10 µM
Cc1ccc(CNC(=O)c2c[nH]nc2NC(=O)C2COCCO2)cc1 (stereo unspecified) | -9.95%
CCN(C(=O)COC)C(c1ccc(Cl)cc1)c1ccccn1 (stereo unspecified) | -9.7%
Cc1cc(CNCCNS(C)(=O)=O)sc1Br | -4.6%
CCOCC(=O)Nc1nccn1Cc1ccc(Br)cc1 | -44.8%
Cc1cccc(C2(NCCCS(C)(=O)=O)CCCC2)c1 | 1.3%
COc1cccc(CNCc2nnc3n2CC(C(F)(F)F)CC3)c1 (stereo unspecified) | 14%
O=C(CCc1ccccn1)N1CCc2cc(Cl)cc(Cl)c2C1 | -40.9%
c1cnn(CC2CN(c3ncnc4sccc34)CCO2)c1 (stereo unspecified) | 25.1%
CN(C)C(=O)CN1CCO[C@H]2CN(Cc3cccc(F)c3)C[C@H]21 | -97.2%
Cc1noc([C@@]23CCO[C@@H]2CCN(S(=O)(=O)c2cccnc2)C3)n1 | -103%
CCN1CCC2(CC1)CC(NC(=O)c1c[nH]cn1)c1ccccc1O2 (stereo unspecified) | -103%
Cc1cccc(-c2nnn3c2COC(CNS(=O)(=O)C2CC2)C3)c1 (stereo unspecified) | -110%
CC(C)N1CCC2(CC1)CC(c1cccnc1)C(=O)N2 (stereo unspecified) | -67.2%
C=C(C)COc1cccc(CN(C)C(C)c2nccs2)c1 (stereo unspecified) | -49.2%
CC(C)c1nnsc1CNC(=O)C1CCN(C(=O)C2CCC2)CC1 | -2.75%
Cn1ccnc1CN(CCO)C(=O)c1cc2ccccc2o1 | 3.42%
CNc1nc(C(=O)N2CCCC(COc3ccc(F)cc3)C2)cs1 (stereo unspecified) | 8.35%
CCN1CCCC1CN(Cc1cc[nH]n1)CC1CCN(CCOC)CC1 (stereo unspecified) | -5.14%
CCCc1nnc2sc(C3CCN(C4CCN(C)CC4)CC3)nn12 | -10.6%
Fc1ccc(C(CNc2ccncn2)N2CCCC2)cc1 (stereo unspecified) | 15.9%
CO[C@H]1C[C@@H](O)C12CCN(CCOc1ccc(Cl)cc1)CC2 | -9.66%
O=C(c1ncc[nH]1)N1CCC(Cn2cc(-c3cccc(Cl)c3)nn2)CC1 | -12.8%
N[C@@H]1c2ccccc2C2(CCN(c3cnc4ccccc4n3)CC2)[C@H]1O | -2.45%

Structure (SMILES) | cytotoxicity at 10 µM
CN1CCC(Cc2noc(-c3cccc(OCC(N)=O)c3)n2)CC1 | -4.42%
c1ccc(CN2CCCC(CNc3ncnc4c3CCNCC4)C2)cc1 (stereo unspecified) | -9.89%
Cn1c(N2CCOCC2)nc2cc(C(=O)N3CCC(O)(CO)C3)ccc21 (stereo unspecified) | -4.62%
Cc1cc(CC(C)Nc2nc(C3CCCC3)nc3c2cnn3C)[nH]n1 (stereo unspecified) | -6.12%
CC(Cn1cncn1)NCCN1CCc2ccccc2C1 (stereo unspecified) | -1.27%
Cc1nc(CN2CC[C@@H]3[C@@H](CCC(=O)N3CCc3c[nH]cn3)C2)co1 | 2.62%
N#CC1CCCN(C(=O)Cn2ncc(N3CCCC3)cc2=O)C1 (stereo unspecified) | -6.36%
CCOc1cccc(CN(Cc2cnn(C)c2)CC(C)C)c1O | -7%
CN(CCCc1nccn1C)C(=O)C1COc2ccccc2C1 (stereo unspecified) | -9.1%
c1cncc(CN(CCCn2ccnc2)CC2CCOC2)c1 (stereo unspecified) | 1.79%
c1cc2ccc(N3CCN(Cc4ccc5c(c4)OCO5)CC3)nc2[nH]1 | -6.07%
CN1N=C(C(=O)N2CCCC(CCc3ccccc3F)C2)CCC1=O (stereo unspecified) | -6.67%
O=C(c1cccnc1N1CCOC(c2ccc(Cl)cc2)C1)N1CCCC1 (stereo unspecified) | 7.21%
CN(C(=O)c1cccc(NCC(=O)O)c1)C(C1CC1)C1CC1 | 5.01%
c1coc(CN2CCn3c(nc4ccccc43)C2)c1 | 21.8%
CCc1n[nH]c(C(=O)N2CCCC3(CN(C)C(=O)O3)C2)c1C (stereo unspecified) | -44.7%
Cn1ncc2c(NCCCOc3cccnc3)nc(C3CCCC3)nc21 | 2.94%
CC(CN1CCC2(CC1)c1nc[nH]c1CCN2S(C)(=O)=O)C(F)(F)F (stereo unspecified) | -8.51%
O=C1CCC2(CCCN(C(=O)c3cscn3)C2)CN1CCc1c[nH]cn1 (stereo unspecified) | -13%
NC(=O)C1CCN(C(=O)c2cccc(CN3CCOCC3)c2)CC1 | -20%
Cc1ccccc1N1CCN(C(=O)c2ccc[nH]2)C(C)C1 (stereo unspecified) | -8.68%
Cc1cncc(C(=O)NCCSCc2cccs2)c1 | -6.48%
NC(=O)C1CCN(CCc2ccc(NC(=O)C3CC3)cc2)CC1 | -7.72%

Structure (SMILES) | cytotoxicity at 10 µM
CN1CCOC(CNCc2csc(C3CCCC3)n2)C1 (stereo unspecified) | -0.383%
CS(=O)(=O)N1CCC(NC(=O)COc2ccc(Br)cc2Cl)CC1 | 3.25%
Cc1ccc(C(=O)N2CCCC(c3nncn3C)C2)c(C)c1 (stereo unspecified) | -14.1%
C=C(C)COCCNC(=O)C1CCCN1C(C)=O (stereo unspecified) | -10.7%
Cc1nc(CN(C)C2CCN(Cc3sc(C)nc3C)C2)no1 (stereo unspecified) | -8.99%
CNS(=O)(=O)c1ccc(C(=O)N2CCCC2Cc2ccccc2)o1 (stereo unspecified) | -8.53%
CCOCCN1CCN(Cc2cccc(C(=O)N(C)C)c2)CC1 | -13.5%
CC(C)(NCC(=O)NCCC#N)c1ccc2c(c1)OCCO2 | -4.03%
CC(NC(=O)N(C)Cc1ccsc1)c1ccc2c(c1)OCO2 (stereo unspecified) | -10.6%
CN(C)c1ccc(CCNC(=O)NCc2ccc(N(C)C)nc2)cc1 | -11.2%
CCOc1ncccc1NC(=O)NC1CCN(S(C)(=O)=O)CC1 | -7.96%
c1cnc(N2CCOCC3(C2)CN(c2nccs2)CCO3)nc1 (stereo unspecified) | -104%
Cn1cc(CNC2CC3(CCN(S(C)(=O)=O)CC3)c3ccccc32)cn1 (stereo unspecified) | -110%
COCC1CN(Cc2ccncc2)Cc2nnn(CC3CC3)c21 (stereo unspecified) | -5.91%
Cn1ccnc1CN1CC[C@@H](NS(C)(=O)=O)[C@@H]1Cc1ccccc1 | -77.2%
Cn1cnc2c1C(COCC1CCOCC1)CN(C(=O)C1CC=CC1)C2 (stereo unspecified) | -75.5%
c1ccc(N2CCCC3(CCN(Cc4cccs4)C3)C2)nc1 (stereo unspecified) | 12.7%
CN(C)S(=O)(=O)N1C[C@H]2CC[C@@H](C1)N(Cc1ccc3nsnc3c1)C2 | -7.7%
CCCn1cc2nc(N3CCCC3)[nH]cc-2c1=O | 2.13%

Source: ChEMBL document CHEMBL4513216, “Probing the Open Global Health Chemical Diversity Library for Multistage-Active Starting Points for Next-Generation Antimalarials” (ACS Infect Dis, 2020)
